Measurements from ChEMBL document CHEMBL1153726, “Synthesis and anticancer activity of sclerophytin-inspired hydroisobenzofurans” (Bioorg Med Chem Lett, 2009).

Tests used:
Format in all cases: functional
[1] = system: SN12C; test: Growth inhibition of human SN12C cells at 1 nM after 96 hrs by MTT assay; parameters: scale not given: the % may be the effect or the level left
[2] = system: 786-0; test: Growth inhibition of human 786-0 cells at 1 nM after 96 hrs by MTT assay; parameters: scale not given: the % may be the effect or the level left
[3] = system: OVCAR-4; test: Growth inhibition of human OVCAR4 cells at 1 nM after 96 hrs by MTT assay; parameters: scale not given: the % may be the effect or the level left
[4] = system: SF-295; test: Growth inhibition of human SF295 cells at 1 nM after 96 hrs by MTT assay; parameters: scale not given: the % may be the effect or the level left
[5] = system: HT-29; test: Growth inhibition of human HT-29 cells at 1 nM after 96 hrs by MTT assay; parameters: scale not given: the % may be the effect or the level left
[6] = system: DU-145; test: Growth inhibition of human DU145 cells at 10 uM after 96 hrs by MTT assay; parameters: scale not given: the % may be the effect or the level left
[7] = system: TK-10; test: Growth inhibition of human TK10 cells at 10 uM after 96 hrs by MTT assay; parameters: scale not given: the % may be the effect or the level left
[8] = system: SN12C; test: Growth inhibition of human SN12C cells at 10 uM after 96 hrs by MTT assay; parameters: scale not given: the % may be the effect or the level left
[9] = system: NCI-H23; test: Growth inhibition of human NCI-H23 cells at 10 uM after 96 hrs by MTT assay; parameters: scale not given: the % may be the effect or the level left
[10] = system: NCI-H226; test: Growth inhibition of human NCI-H226 cells at 10 uM after 96 hrs by MTT assay; parameters: scale not given: the % may be the effect or the level left
[11] = system: HL-60(TB); test: Growth inhibition of human HL-60(TB) cells at 10 uM after 96 hrs by MTT assay; parameters: scale not given: the % may be the effect or the level left
[12] = system: SF-268; test: Growth inhibition of human SF268 cells at 10 nM after 96 hrs by MTT assay; parameters: scale not given: the % may be the effect or the level left
[13] = system: SNB-75; test: Growth inhibition of human SNB75 cells after 96 hrs by MTT assay; settings: SNB-75, 96 h
Summary of the method: (§1)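 Tested in the NCI 60-cell-line panel in five-dose format; GI50 and LC50 values reported for each cell line.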

[14] = system: OVCAR-5; test: Growth inhibition of human OVCAR5 cells after 96 hrs by MTT assay; settings: OVCAR-5, 96 h; summary of the method: as §1
[15] = system: OVCAR-8; test: Growth inhibition of human OVCAR8 cells after 96 hrs by MTT assay; settings: OVCAR-8, 96 h; summary of the method: as §1
[16] = system: A498; test: Growth inhibition of human A498 cells after 96 hrs by MTT assay; settings: A498, 96 h
[17] = system: UO-31; test: Growth inhibition of human UO31 cells after 96 hrs by MTT assay; settings: UO-31, 96 h; summary of the method: as §1
[18] = system: T47D; test: Growth inhibition of human T47D cells after 96 hrs by MTT assay; summary of the method: as §1
[19] = system: COLO 205; test: Growth inhibition of human COLO205 cells after 96 hrs by MTT assay; settings: COLO 205, 96 h
[20] = system: MDA-MB-231; test: Growth inhibition of human MDA-MB-231 cells at 1 uM after 96 hrs by MTT assay; parameters: scale not given: the % may be the effect or the level left
[21] = system: MCF7; test: Growth inhibition of human MCF7 cells at 1 uM after 96 hrs by MTT assay; parameters: scale not given: the % may be the effect or the level left
[22] = system: OVCAR-5; test: Growth inhibition of human OVCAR5 cells at 1 uM after 96 hrs by MTT assay; parameters: scale not given: the % may be the effect or the level left
[23] = system: UO-31; test: Growth inhibition of human UO31 cells at 100 nM after 96 hrs by MTT assay; parameters: scale not given: the % may be the effect or the level left
[24] = system: OVCAR-8; test: Growth inhibition of human OVCAR8 cells at 100 nM after 96 hrs by MTT assay; parameters: scale not given: the % may be the effect or the level left
[25] = system: OVCAR-5; test: Growth inhibition of human OVCAR5 cells at 100 nM after 96 hrs by MTT assay; parameters: scale not given: the % may be the effect or the level left
[26] = system: MDA-MB-435; test: Growth inhibition of human MDA-MB-435 cells at 100 nM after 96 hrs by MTT assay; parameters: scale not given: the % may be the effect or the level left
[27] = system: LOX IMVI; test: Growth inhibition of human LOXIMVI cells at 100 nM after 96 hrs by MTT assay; parameters: scale not given: the % may be the effect or the level left
[28] = system: SNB-19; test: Growth inhibition of human SNB19 cells at 100 nM after 96 hrs by MTT assay; parameters: scale not given: the % may be the effect or the level left
[29] = system: SF-268; test: Growth inhibition of human SF268 cells at 100 nM after 96 hrs by MTT assay; parameters: scale not given: the % may be the effect or the level left
[30] = system: NCI-H23; test: Growth inhibition of human NCI-H23 cells at 100 nM after 96 hrs by MTT assay; parameters: scale not given: the % may be the effect or the level left
[31] = system: HOP-62; test: Growth inhibition of human HOP62 cells at 100 nM after 96 hrs by MTT assay; parameters: scale not given: the % may be the effect or the level left
[32] = system: SR; test: Growth inhibition of human SR cells at 100 nM after 96 hrs by MTT assay; parameters: scale not given: the % may be the effect or the level left
[33] = Growth inhibition of human Hs 578T cells at 10 nM after 96 hrs by MTT assay; parameters: scale not given: the % may be the effect or the level left
[34] = system: PC-3; test: Growth inhibition of human PC3 cells at 10 nM after 96 hrs by MTT assay; parameters: scale not given: the % may be the effect or the level left
[35] = system: TK-10; test: Growth inhibition of human TK10 cells at 10 nM after 96 hrs by MTT assay; parameters: scale not given: the % may be the effect or the level left
[36] = system: SN12C; test: Growth inhibition of human SN12C cells at 10 nM after 96 hrs by MTT assay; parameters: scale not given: the % may be the effect or the level left
[37] = system: CAKI-1; test: Growth inhibition of human Caki1 cells at 10 nM after 96 hrs by MTT assay; parameters: scale not given: the % may be the effect or the level left
[38] = system: SK-OV-3; test: Growth inhibition of human SKOV3 cells at 10 nM after 96 hrs by MTT assay; parameters: scale not given: the % may be the effect or the level left
[39] = system: IGROV-1; test: Growth inhibition of human IGROV1 cells at 10 nM after 96 hrs by MTT assay; parameters: scale not given: the % may be the effect or the level left
[40] = system: OVCAR-3; test: Growth inhibition of human OVCAR-3 cells at 1 uM after 96 hrs by MTT assay; parameters: scale not given: the % may be the effect or the level left
[41] = system: SW-620; test: Growth inhibition of human SW620 cells at 1 uM after 96 hrs by MTT assay; parameters: scale not given: the % may be the effect or the level left
[42] = system: MOLT-4; test: Growth inhibition of human MOLT4 cells at 1 uM after 96 hrs by MTT assay; parameters: scale not given: the % may be the effect or the level left
[43] = read-out: Log10GI50 (converted)
[44] = read-out: Log10LC50 (converted)
[45] = read-out: LC50 (the source's name)

SMILES: C=C(C)[C@H]1CC=C(C)C2=CO[C@@H](c3ccccc3F)[C@@H]21
- Activity [1]: 85%
- Activity [2]: 99%
- Activity [3]: 91%
- Activity [4]: 96%
- Activity [5]: 98%
- Activity [6]: 105.62%
- Activity [7]: 113.66%
- Activity [8]: 100.7%
- Activity [9]: 95.4%
- Activity [10]: 98.1%
- Activity [11]: 44.43%
- Activity [12]: 94%
- GI50 ([13]; read-out: GI50): 4.94 µM
- LC50 ([13]; read-out: LC50): 56.9 µM
- GI50 [13, 43]: 4.9 µM
- LC50 [13, 44]: 57.5 µM
- TGI ([13]; read-out: Log10TGI (converted)): 20.4 µM
- TGI ([13]; read-out: TGI): 20.5 µM
- GI50 ([14]; read-out: GI50): 23.6 µM
- LC50 (50% lethal concentration) ([14]; read-out: LC50): 72.3 µM
- GI50 [14, 43]: 23.4 µM
- LC50 (50% lethal concentration) [14, 44]: 72.4 µM
- TGI ([14]; read-out: Log10TGI (converted)): 41.7 µM
- TGI ([14]; read-out: TGI): 41.3 µM
- GI50 ([15]; read-out: GI50): 11.9 µM
- CC50 [15, 45]: 79 µM
- GI50 [15, 43]: 11.7 µM
- CC50 [15, 44]: 79.4 µM
- TGI ([15]; read-out: Log10TGI (converted)): 30.9 µM
- TGI ([15]; read-out: TGI): 30.6 µM
- GI50 ([16]; read-out: GI50): 2.34 µM
- CC50 [16, 45]: 26.5 µM
- GI50 [16, 43]: 2.34 µM
- CC50 [16, 44]: 26.3 µM
- TGI ([16]; read-out: Log10TGI (converted)): 7.08 µM
- TGI ([16]; read-out: TGI): 7.07 µM
- GI50 ([17]; read-out: GI50): 6.32 µM
- CC50 [17, 45]: 49.2 µM
- GI50 [17, 43]: 6.31 µM
- CC50 [17, 44]: 49 µM
- TGI ([17]; read-out: Log10TGI (converted)): 20.9 µM
- TGI ([17]; read-out: TGI): 20.8 µM
- GI50 ([18]; read-out: GI50): 2.24 µM
- CC50 [18, 45]: > 100 µM
- GI50 [18, 43]: 2.24 µM
- CC50 [18, 44]: > 100 µM
- TGI ([18]; read-out: Log10TGI (converted)): 11 µM
- TGI ([18]; read-out: TGI): 11.1 µM
- GI50 ([19]; read-out: GI50): 9.77 µM
- CC50 [19, 45]: 46.3 µM
- GI50 [19, 43]: 9.77 µM
- CC50 [19, 44]: 46.8 µM
- TGI ([19]; read-out: Log10TGI (converted)): 21.4 µM
- TGI ([19]; read-out: TGI): 21.5 µM
- Activity [20]: 43%
- Activity [21]: 26%
- Activity [22]: 126%
- Activity [23]: 81%
- Activity [24]: 93%
- Activity [25]: 100%
- Activity [26]: 84%
- Activity [27]: 79%
- Activity [28]: 88%
- Activity [29]: 87%
- Activity [30]: 85%
- Activity [31]: 98%
- Activity [32]: 47%
- Activity [33]: 83%
- Activity [34]: 89%
- Activity [35]: 84%
- Activity [36]: 87%
- Activity [37]: 93%
- Activity [38]: 100%
- Activity [39]: 85%
- Activity [40]: 12%
- Activity [41]: 23%
- Activity [42]: -15%
